Experimental data from ChEMBL document CHEMBL4402582, “Garcinoic Acid Is a Natural and Selective Agonist of Pregnane X Receptor” (J Med Chem, 2020).
Active and inactive are the calls of the source. The rule behind the calls is not given here.

What was measured:
[1] = Toxicity in C57BL/6 mouse assessed as mortality at 50 mg dosed as oral gavage as single bolus and measured after 24 hrs relative to control; assay type: organism-based; details: in vivo, read-out: Activity
Method in brief: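 Male C57BL/6 wild-type mice aged 6–7 weeks, 3 per group. Single bolus by oral gavage in an olive-oil vehicle, with vehicle-only controls and dose groups of 5, 10, 25, 50 and 100 mg. Animals were checked 24 h after dosing by gross appearance and behaviour, then killed, and liver and main organs were examined post-mortem.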

Mus musculus [2] = experiment: Induction of PXR protein expression in C57BL/6 mouse intestine assessed as induction of localization of PXR protein at glandular epithelium of crypts at base of mucosa epithelium at 5 to 25 mg dosed as oral gavage as single bolus and measured after 24 hrs by IHC analysis relative to control; assay type: functional, organism-based
Method in brief: (§1)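 Male C57BL/6 mice, 6–7 weeks old, three per group. Single oral gavage bolus (5–25 mg) in olive oil; vehicle controls; killed at 24 h. Liver and gut formalin-fixed, paraffin-embedded; 4 μm sections stained with H&E. PXR IHC with polyclonal antibody at 1:200 on an automated stainer with polymer detection.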

[3] = target: T1, Nuclear receptor subfamily 1 group I member 2 (Homo sapiens, UniProt O75469); experiment: Binding affinity to His-tagged PXR-LBD (unknown origin) expressed in Escherichia coli BL21 Gold by ITC analysis
T1 sequence (O75469 whole entry): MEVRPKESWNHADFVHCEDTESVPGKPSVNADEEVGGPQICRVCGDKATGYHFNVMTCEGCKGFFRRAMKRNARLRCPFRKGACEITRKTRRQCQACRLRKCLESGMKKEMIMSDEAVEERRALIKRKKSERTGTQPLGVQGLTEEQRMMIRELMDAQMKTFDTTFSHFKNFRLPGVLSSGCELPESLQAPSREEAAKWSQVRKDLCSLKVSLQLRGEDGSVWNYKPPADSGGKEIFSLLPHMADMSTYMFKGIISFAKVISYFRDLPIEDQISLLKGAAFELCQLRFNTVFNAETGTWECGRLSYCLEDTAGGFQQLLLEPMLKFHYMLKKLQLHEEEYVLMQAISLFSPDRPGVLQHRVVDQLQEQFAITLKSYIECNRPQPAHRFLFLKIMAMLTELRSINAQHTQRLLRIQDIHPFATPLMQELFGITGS
Method in brief: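 ITC at 37 °C in 25 mM HEPES pH 7.5, 150 mM NaCl, 8% v/v DMSO final. His-tagged PXR-LBD (tag not removed, gel-filtration purified) at 3 μM in cell; ligand at 60 μM in syringe, injected in 10 μL aliquots.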

[4] = target: T1, Nuclear receptor subfamily 1 group I member 2; experiment: Agonist activity at PXR in human HepaRG cells assessed as increase in PXR protein expression at 1 to 25 uM incubated for 24 hrs by immunoblot analysis; assay type: cell-based
[5] = target: T1, Nuclear receptor subfamily 1 group I member 2; experiment: Agonist activity at PXR in human HT29 cells assessed as increase in CYP3A4 protein expression at 1 to 25 uM incubated for 24 hrs by immunoblot analysis; assay type: cell-based
Mus musculus [6] = experiment: Induction of PXR protein expression in C57BL/6 mouse hepatic parenchyma assessed as induction of localization of PXR protein at sinusoidal endothelial cells at 5 to 25 mg dosed as oral gavage as single bolus and measured after 24 hrs by IHC analysis relative to control; assay type: functional, organism-based; method in brief: as §1
[7] = target: T1, Nuclear receptor subfamily 1 group I member 2; experiment: Agonist activity at PXR in human HepG2 cells transfected with PXR siRNA at 10 to 50 uM incubated for 24 hrs; assay type: cell-based; details: hepg2, 24 h
Method in brief: (§2)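 HepG2 cells reverse-transfected with PXR siRNA using lipofectamine RNAiMAX; after 24 h silencing, treated with compound for a further 24 h. PXR and CYP3A4 transcription responses measured.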

[8] = target: T1, Nuclear receptor subfamily 1 group I member 2; experiment: Agonist activity at PXR in human HepG2 cells transfected with PXR siRNA assessed as induction of CYP3A4 expression at 10 to 50 uM incubated for 24 hrs; assay type: cell-based; details: hepg2, 24 h; method in brief: as §2
[9] = target: T1, Nuclear receptor subfamily 1 group I member 2; experiment: Agonist activity at His-tagged PXR-LBD/SRC-1p (unknown origin) expressed in Escherichia coli BL21(DE3) at 10 uM by coactivator recruitment based Alpha-screen assay
Mus musculus [10] = experiment: Induction of PXR protein expression in C57BL/6 mouse intestine assessed as induction of localization of PXR protein at brush border of enterocytes at 10 mg dosed as oral gavage as single bolus and measured after 24 hrs by IHC analysis relative to control; assay type: functional, organism-based; method in brief: as §1
[11] = target: T1, Nuclear receptor subfamily 1 group I member 2; experiment: Agonist activity at PXR in human HT29-MTX cells assessed as increase in CYP3A4 protein expression at 1 to 25 uM incubated for 24 hrs by immunoblot analysis; assay type: cell-based
[12] = target: T1, Nuclear receptor subfamily 1 group I member 2; experiment: Agonist activity at PXR in human HepG2 cells assessed as increase in PXR protein expression at 1 to 25 uM incubated for 24 hrs by immunoblot analysis; assay type: cell-based; details: hepg2, 24 h
Method in brief: (§3)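 HepG2 cells, passages 2–10, treated 24 h with 1 and 25 μM. Lysates sonicated on ice; 20 μg protein run on 10–12% SDS-PAGE and immunoblotted with anti-PXR or anti-CYP3A4. Bands normalized to housekeeping protein and expressed relative to control (=1).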

[13] = target: T1, Nuclear receptor subfamily 1 group I member 2; experiment: Agonist activity at PXR in human HepG2 cells assessed as increase in CYP3A4 mRNA expression at 1 to 25 uM incubated for 24 hrs; details: hepg2, 24 h
[14] = target: T1, Nuclear receptor subfamily 1 group I member 2; experiment: Agonist activity at PXR in human HepG2 cells assessed as increase in CYP3A4 protein expression at 1 to 25 uM incubated for 24 hrs by immunoblot analysis; assay type: cell-based; details: hepg2, 24 h; method in brief: as §3
[15] = Toxicity in C57BL/6 mouse assessed as induction of liver damage at <=25 mg dosed as oral gavage as single bolus and measured after 24 hrs relative to control; assay type: organism-based; details: in vivo
Method in brief: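 Male C57BL/6 mice, 6–7 weeks old, three per group. Single oral gavage bolus of 5, 10, 25, 50 or 100 mg in olive oil vehicle. Observed at 24 h for mortality, gross appearance and behavior, then post-mortem examination of liver and main organs.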

[16] = target: T2, Oxysterols receptor LXR-beta (Homo sapiens) (UniProt P55055); experiment: Agonist activity at LXR-beta (unknown origin) at 10 uM by coactivator recruitment based Alpha-screen assay
T2 sequence (whole entry): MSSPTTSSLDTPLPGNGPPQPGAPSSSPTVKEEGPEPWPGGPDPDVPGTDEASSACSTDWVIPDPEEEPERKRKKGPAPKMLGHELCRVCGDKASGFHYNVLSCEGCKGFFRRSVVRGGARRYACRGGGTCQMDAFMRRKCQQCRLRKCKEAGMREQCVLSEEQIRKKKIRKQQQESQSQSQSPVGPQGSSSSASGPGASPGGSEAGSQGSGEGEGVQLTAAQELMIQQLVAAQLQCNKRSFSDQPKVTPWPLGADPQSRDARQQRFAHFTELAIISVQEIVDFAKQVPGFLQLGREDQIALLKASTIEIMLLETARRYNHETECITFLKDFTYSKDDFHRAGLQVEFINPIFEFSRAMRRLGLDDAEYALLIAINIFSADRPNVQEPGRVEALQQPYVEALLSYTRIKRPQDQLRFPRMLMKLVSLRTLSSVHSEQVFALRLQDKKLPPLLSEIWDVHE

[17] = target: T1, Nuclear receptor subfamily 1 group I member 2; experiment: Agonist activity at PXR in human HepG2 cells assessed as stimulation of CYP450-mediated alpha-tocopherol metabolites efflux at 25 uM; assay type: cell-based; details: hepg2, 25 µM

C/C(=C\CC/C(C)=C/CC[C@]1(C)CCc2cc(O)cc(C)c2O1)CC/C=C(\C)C(=O)O
mortality at 24 h [1]: 33% | Activity (Mus musculus [2]): Active | Kd [3]: 330 nM | Activity [4]: Active | Activity [5]: Active | Activity (Mus musculus [6]): Active | Activity [7]: Not Active | Activity [8]: Not Active | Activity [9]: Active | Activity (Mus musculus [10]): Active | Activity [11]: Active | Activity [12]: Dose-dependent effect | Activity [13]: Dose-dependent effect | Activity [14]: Dose-dependent effect | Activity [15]: Non-Toxic | Activity [16]: inactive | Activity [17]: Active
